Measured values reported in article PMC12009964 (Scientific Reports, 2025).

Columns and labels:
ERK5 = ERK5 (Homo sapiens, UniProt Q13164); assay: Z'-LYTE Kinase Assay, Ser/Thr 4 peptide; type: biochemical; conditions: read-out: IC50 against ERK5 (Z'-LYTE kinase assay)
Procedure, shortened: (§1)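 Coupled-enzyme, antibody-free fluorescence kinase assay on HeLa cell lysates (10–100 µg per well). Substrates: Ser/Thr 4 peptide for ERK5, Ser/Thr 3 peptide for ERK1/2. Test compound at 1.25, 2.5, 5 and 10 µM. Coumarin (Ex 400/Em 445 nm) and fluorescein (Ex 400/Em 520 nm) emissions read on a plate reader.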

[1] = tested on: AP-1 reporter in HeLa cells; assay: ERK5-driven AP-1 reporter assay; type: cell-based, human; conditions: 5 µM
Procedure, shortened: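 HeLa cells (2 × 10^5 per well, 6-well) transiently lipofected with an AP-1-luc reporter vector carrying six AP-1 response elements. After transfection, cells received 5 µM test compound. AP-1 mRNA measured by RT-PCR (TRIzol RNA, reverse transcription, duplicate real-time reactions), with GAPDH as normaliser and the 2−∆∆Cq method.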

ERK1/2 = assay: Z'-LYTE Kinase Assay, Ser/Thr 3 peptide; type: biochemical, human; conditions: 1.25, 2.5, 5, and 10 µM
Procedure, shortened: as §1

Hela cells [2] = assay: Annexin V/Propidium iodide flow cytometry; type: cell-based, human; conditions: 5 µM, 24 h
Procedure, shortened: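 Apoptosis assay: HeLa cells (5 × 10^5) seeded in 6-well plates for 24 h, serum-starved 20 h, then exposed to test compound for 24 h (1, 2.5 or 5 µM in methods). Annexin V-FITC/PI kit staining, flow cytometry. Quadrants: lower right early apoptotic, upper right late apoptotic, upper left necrotic. Mean ± SD of three independent experiments.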

[3] = tested on: PCNA expression in Hela cells; assay: PCNA mRNA expression by quantitative RT-PCR; type: cell-based, human; conditions: for inhibition rate of the expression of PCNA: Hela cells, qRT-PCR, 5 μM as printed in abstract; for inhibition at 10 µM: Homo sapiens, HeLa, read-out: Inhibition of PCNA expression
Hela cells [4] = assay: DAPI staining assay; type: cell-based, human; conditions: 5 µM, 24 h, compared to DMSO
Procedure, shortened: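 HeLa cells (5 × 10^3) seeded in 24-well plates for 24 h, treated 24 h with test compound (1, 2.5 or 5 µM in methods). Fixed in 4% paraformaldehyde 10 min, washed, stained with 300 nM DAPI 15 min in the dark. Nuclear morphology of apoptotic cells examined by fluorescence microscopy.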

ERK5, sequence (Q13164 2-816): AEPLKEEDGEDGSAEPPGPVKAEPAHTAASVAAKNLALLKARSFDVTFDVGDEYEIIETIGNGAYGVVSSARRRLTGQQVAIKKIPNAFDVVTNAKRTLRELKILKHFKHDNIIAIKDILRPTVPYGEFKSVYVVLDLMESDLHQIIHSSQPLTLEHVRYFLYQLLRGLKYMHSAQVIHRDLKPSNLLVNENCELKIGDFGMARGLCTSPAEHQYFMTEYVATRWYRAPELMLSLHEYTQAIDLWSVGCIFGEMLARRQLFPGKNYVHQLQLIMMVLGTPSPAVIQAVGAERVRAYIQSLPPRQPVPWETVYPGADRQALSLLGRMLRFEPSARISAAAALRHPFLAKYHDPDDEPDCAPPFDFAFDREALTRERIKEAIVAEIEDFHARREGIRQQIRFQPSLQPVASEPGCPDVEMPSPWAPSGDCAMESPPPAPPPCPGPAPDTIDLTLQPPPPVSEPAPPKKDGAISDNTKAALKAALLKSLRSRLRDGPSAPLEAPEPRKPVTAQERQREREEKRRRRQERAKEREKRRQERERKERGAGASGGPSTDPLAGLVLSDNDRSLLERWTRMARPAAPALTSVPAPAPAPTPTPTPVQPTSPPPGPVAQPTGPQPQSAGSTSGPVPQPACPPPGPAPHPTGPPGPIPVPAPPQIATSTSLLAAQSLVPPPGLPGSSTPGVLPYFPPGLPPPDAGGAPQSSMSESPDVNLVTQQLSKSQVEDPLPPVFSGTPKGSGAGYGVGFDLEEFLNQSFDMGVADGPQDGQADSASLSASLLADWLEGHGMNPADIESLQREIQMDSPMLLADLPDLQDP

In the case of CC(C)CCOc1cc(C[n+]2c(C(C)C)n(CCC(C)C)c3ccccc32)c(OCCC(C)C)c2ccccc12.[Br-] [4e, 3-((1,4-bis(isopentyloxy)naphthalen-2-yl)methyl)−1-isoamyl-2-isopropyl-1H-benzo[d]imidazol-3-ium bromide], the IC50 (ERK5) is reported as 5.1 µM, the “expression of AP-1” value [1] is reported as “significantly decreased” and the “effect on ERK1/2 kinase activity” value (ERK1/2) is reported as “did not inhibit ERK1/2 kinase activity”. For the same molecule, the “increase of late apoptotic events compared with DMSO” value (Hela cells [2]) was 10.8%, the “inhibition rate of the expression of PCNA” value [3] was 61.1% and the “apoptosis by DAPI staining” value (Hela cells [4]) was “triggered apoptosis”.

Molecule COC(C)c1n(CCC(C)C)c2ccccc2[n+]1Cc1cc(OCCC(C)C)c2ccccc2c1OCCC(C)C (stereo not drawn) [4j, 3-((1,4-Bis(isoamyloxy)naphthalen-2-yl)methyl)−1-isoamyl-2-(1-methoxyethyl)−1H-benzo[d]imidazol-3-ium bromide] has an inhibition at 10 µM [3] of 57.4%.

In the case of Cc1cc2c(cc1C)[n+](Cc1cc(OCCC(C)C)c3ccccc3c1OCCC(C)C)cn2CCC(C)C.[Br-] [4k, 3-((1,4-Bis(isoamyloxy)naphthalen-2-yl)methyl)−1-isoamyl-5,6-dimethyl-1H-benzo[d]imidazol-3-ium bromide], the IC50 (ERK5) is reported as 9 µM, the “expression of AP-1” value [1] is reported as “significantly decreased” and the “effect on ERK1/2 kinase activity” value (ERK1/2) is reported as “did not inhibit ERK1/2 kinase activity”. The “increase of late apoptotic events compared with DMSO” value (Hela cells [2]) was 14%, the “inhibition rate of the expression of PCNA” value [3] was 70.2% and the inhibition at 10 µM [3] was 70.2%. The “apoptosis by DAPI staining” value (Hela cells [4]) was “triggered apoptosis”.

In the case of CC(C)CCOc1cc(C[n+]2cn(CCC(C)C)c3cc(Br)c(Br)cc32)c(OCCC(C)C)c2ccccc12 [4m, 3-((1,4-Bis(isoamyloxy)naphthalen-2-yl)methyl)−5,6-dibromo-1-isoamyl-1H-benzo[d]imidazol-3-ium bromide], the inhibition at 10 µM [3] is reported as 57%.
